Bioassay records as filed in PubChem BioAssay.
Sampled rows, rich in hits. Any-hit rate of the full collection: about 2.9%.
MEKK3 PB1 HTS: raises or lowers MEK5 binding to the human MEKK3 PB1 domain | bead-based flow cytometry, Alexa488-MEK5 binding to MEKK3; actives lie on both sides; 0 = blocked by unlabeled MEK5, 100 = vehicle | actives 1.4% (n = 290,000) | binding response (% of control), % at 10 µM;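 active = binding response more than 3 SD above or below the average of its plate-row segment, actives on both sides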;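 also: Alexa488 bead fluorescence after subtracting the streptavidin-only scavenger bead signal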
Dynein cargo inh: blocks dynein driven cargo transport along microtubules; 3617.4 mouse cells, GR-EGFP nuclear translocation imaging; test concentration mostly 20 µM; stimulated with dexamethasone, 1 µM; active compounds read low; z-score, hits read low; actives 0.47% (n = 220,000);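 active = plate z-score of nuclear minus cytoplasmic receptor signal below a set negative limit, without overly bright fluorescence or cell loss, cut at about -3.5 in these data, passing the limit was not always enough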;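 also: z-score of nuclear minus cytoplasmic ring GR-EGFP intensity difference per well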
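Buffer or medium – tet-free medium with charcoal-stripped serum · Signal – automated 10x imaging of fixed Hoechst-stained cells · Also added – dexamethasone agonist, 1.0 µM final, for 30 min · Incubation – induction 48 h, compound 1 h, agonist 30 min · Read-out – GR-EGFP nuclear translocation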
B2AR ag: activates human beta-2 adrenergic receptor causing internalization; AID 504454; response, % (no concentration beside the values); P07550; actives 0.43% (n = 340,000); Am2.2-beta2AR cells, FAP receptor internalization, flow cytometry;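 active = response above a set limit, near 3 SD of response in nonfluorescent compounds, cut at about 42% in these data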
Target sequence (P07550 whole entry, looked up): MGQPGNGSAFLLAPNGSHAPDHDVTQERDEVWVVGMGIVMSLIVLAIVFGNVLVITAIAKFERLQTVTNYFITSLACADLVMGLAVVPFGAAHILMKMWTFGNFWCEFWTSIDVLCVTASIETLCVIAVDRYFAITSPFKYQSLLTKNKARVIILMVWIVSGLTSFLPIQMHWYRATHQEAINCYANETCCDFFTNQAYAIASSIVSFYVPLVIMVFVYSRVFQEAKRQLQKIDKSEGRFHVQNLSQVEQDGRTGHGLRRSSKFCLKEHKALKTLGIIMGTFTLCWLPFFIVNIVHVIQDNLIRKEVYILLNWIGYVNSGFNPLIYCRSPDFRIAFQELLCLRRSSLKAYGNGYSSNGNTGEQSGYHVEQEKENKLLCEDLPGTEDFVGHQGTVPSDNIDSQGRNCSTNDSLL
ATG4B inh: blocks human ATG4B protease cleavage of LC3 substrate. Q9Y4P1. ATG4B cleavage of LC3-PLA2, NBD-HPC fluorescence, 1 h. inhibition, % at 8.33 µM. actives 0.51% (n = 340,000). AID 504462; in the data active = inhibition above about 40%
MEKK2mut PB1 HTS: signal of MEK5 binding to mutant human MEKK2 PB1 domain; bead flow cytometry, Alexa488-MEK5 binding to MEKK2 mutant; percent response, % at 10 µM; actives 0.35% (n = 290,000); in the data active = percent response above about 24%, passing the limit was not always enough
MEKK2 WT-MEK5: raises or lowers MEK5 binding to wildtype human MEKK2 PB1 domain; Q9Y2U5; bead flow cytometry, Alexa488-MEK5 binding to MEKK2 WT; actives lie on both sides; binding response (% of control), % at 10 µM; actives 1.1% (n = 290,000); in the data active = binding response below about 67% or above about 130%
MEKK2wt confirm: raises or lowers MEK5 binding to wildtype human MEKK2, retest; shares compounds with MEKK3 PB1 HTS; bead flow cytometry, Alexa488-MEK5 binding to MEKK2 WT; actives lie on both sides; binding response (% of control), % at 10 µM; actives 2.4% (n = 5,900); AID 1892; in the data active = binding response below about 16% or above about 210%; inactive = in between
MEKK2mut-MEK5: signal of MEK5 binding to mutant human MEKK2, retest; shares compounds with MEKK3 PB1 HTS; bead flow cytometry, Alexa488-MEK5 binding to MEKK2 mutant; percent response, % at 10 µM; actives 2% (n = 5,900); AID 1893; in the data active = percent response mostly above about 71%, no sharp cut-off; inactive = mostly below about 38%;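 also: higher means compound restores mutant binding toward wildtype level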
MEKK3 confirm: MEKK3-MEK5 PB1 inhibition, single concentration confirmation; shares compounds with MEKK3 PB1 HTS; bead flow cytometry, Alexa488-MEK5 binding to MEKK3; active compounds read low; binding response (% of control), % at 10 µM; actives 1.8% (n = 5,900); AID 1894;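 active = binding response below 72% of control, or above a set upper limit, though filed actives all read lower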;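 also: 100% = DMSO only wells and 0% = binding blocked by excess unlabeled MEK5; lower values mean stronger disruption of MEK5 binding to MEKK3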
Active calls of the source: *; [ ] = another dose, or the depositor's remark.

For Clc1cccc(-c2sc(Nc3ccccc3)n[n+]2-c2ccccc2)c1Cl the results were MEKK3 PB1 HTS 104, B2AR ag -4, ATG4B inh 6, MEKK2mut PB1 HTS 13, MEKK2 WT-MEK5 135*, MEKK2wt confirm 135, MEKK2mut-MEK5 15 and MEKK3 confirm 103.
For Cc1onc(C(=O)N2CCN(c3ccccc3F)CC2)c1-c1ccccc1Cl the results were MEKK3 PB1 HTS 130*, Dynein cargo inh 0.13, B2AR ag 4, ATG4B inh -5, MEKK2mut PB1 HTS 1, MEKK2 WT-MEK5 104, MEKK2wt confirm 99, MEKK2mut-MEK5 0 and MEKK3 confirm 101.
For O=C(NCC1CCCO1)c1cccc2c1C(=O)c1ccc(N3CCC(Cc4ccccc4)CC3)cc1S2(=O)=O (stereo unspecified) the results were B2AR ag 2 and ATG4B inh -16.
`O=Cc1ccccc1Oc1ccccc1` gave MEKK3 PB1 HTS 96, Dynein cargo inh -0.36, B2AR ag -3, ATG4B inh -2, MEKK2mut PB1 HTS 1 and MEKK2 WT-MEK5 99.
CC(C)c1ccc(CNC(=O)CSCC(=O)Nc2ccc3ccccc3c2)cc1 was read as MEKK3 PB1 HTS 117, Dynein cargo inh -0.37, B2AR ag -9, ATG4B inh -5, MEKK2mut PB1 HTS 12, MEKK2 WT-MEK5 140*, MEKK2wt confirm 106, MEKK2mut-MEK5 2 and MEKK3 confirm 101.
Screening CC1CCCN(C(=O)C2CCN(CCCc3ccccc3)CC2)C1 (stereo unspecified) returned MEKK3 PB1 HTS 79*[inhibitor], Dynein cargo inh -0.86, ATG4B inh 19, MEKK2mut PB1 HTS -5, MEKK2 WT-MEK5 98, MEKK2wt confirm 99, MEKK2mut-MEK5 -2 and MEKK3 confirm 94.
For O=c1[nH]c(=S)[nH]c2c1C(c1cc([N+](=O)[O-])c(N3CCOCC3)cc1N1CCOCC1)O2 (stereo unspecified) the results were MEKK3 PB1 HTS 142*, Dynein cargo inh 0.52, B2AR ag 0, ATG4B inh 2, MEKK2mut PB1 HTS 5, MEKK2 WT-MEK5 125, MEKK2wt confirm 96, MEKK2mut-MEK5 -2 and MEKK3 confirm 99.
`COc1ccc(C2/C=C\CN(S(=O)(=O)c3ccc(C)cc3)CC(=O)N2Cc2cccc(F)c2)cc1` (stereo unspecified) gave B2AR ag 23 and ATG4B inh -3.
Screening CCCc1cc(C(=O)NC2CCCCC2)no1 returned MEKK3 PB1 HTS 108, Dynein cargo inh 0.67, B2AR ag -19, ATG4B inh -7, MEKK2mut PB1 HTS 8 and MEKK2 WT-MEK5 105.
Screening C#CCOCCOCCOCCNc1nc(N2CCN(C(=O)[C@H]([C@@H](C)CC)n3cc([C@@H](N)CC(C)C)nn3)CC2)nc(N2CCN(C(=O)[C@H](Cc3cc4ccccc4[nH]3)n3cc([C@@H](N)Cc4ccc(O)cc4)nn3)CC2)n1 returned MEKK3 PB1 HTS 115, Dynein cargo inh 0.014, ATG4B inh -35, MEKK2mut PB1 HTS 128*, MEKK2 WT-MEK5 270*, MEKK2wt confirm 226*, MEKK2mut-MEK5 68 and MEKK3 confirm 108.
`O=C(c1ccc(F)cc1)N1CCC(C(=O)N2CCN(S(=O)(=O)c3cccc(F)c3)CC2)CC1` gave B2AR ag -3 and ATG4B inh 7.
CCCNC(=O)Cn1nc([N+](=O)[O-])c([N+](=O)[O-])c1C was read as MEKK3 PB1 HTS 60*[inhibitor], Dynein cargo inh -0.54, B2AR ag -4, ATG4B inh -16, MEKK2mut PB1 HTS -3, MEKK2 WT-MEK5 58*[inhibitor], MEKK2wt confirm 102, MEKK2mut-MEK5 0 and MEKK3 confirm 103.
Cc1cc2cc(CNS(=O)(=O)c3ccccc3)ccc2n1C was read as MEKK3 PB1 HTS 61, Dynein cargo inh 0.78, B2AR ag 2, ATG4B inh 9, MEKK2mut PB1 HTS -20, MEKK2 WT-MEK5 39*[inhibitor], MEKK2wt confirm 50, MEKK2mut-MEK5 -14 and MEKK3 confirm 73.
